Results as given in ChEMBL document CHEMBL4138161, “Discovery of simplified sampangine derivatives as novel fungal biofilm inhibitors” (Eur J Med Chem, 2018).
In brackets after ≈: the same amount, converted by molar mass. Activity calls are given as the source filed them. The calls are words filed in the database; no cut-off is given here.

Assays:
Candida albicans [1] = assay: Antibiofilm activity against Candida albicans SC5314 assessed inhibition of yeast-to-hypha morphological transition at 0.25 ug/ml after 3 hrs; assay type: functional, organism-based
Summary of the method: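 Cells were induced to form hyphae in YPD with 10% (vol/vol) fetal bovine serum at 37°C for 3 h with compound. Cell morphology was then photographed. Strains were routinely grown beforehand in YPD at 30°C with shaking.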

Candida albicans [2] = assay: Antibiofilm activity against Candida albicans SC5314 assessed as disruption of biofilm formation at 6.4 ug/ml; assay type: functional, organism-based
Candida albicans [3] = assay: Antifungal activity against fluconazole-resistant Candida albicans clinical isolate 103 after 24 hrs by spectrophotometric analysis; assay type: functional; details: isolate 103, 24 h
Summary of the method: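 Broth microdilution (MIC80) against fluconazole-resistant clinical C. albicans isolates from a Shanghai hospital. Strains were grown in YPD at 30 ℃. Compounds came from 6.4 mg/mL DMSO stocks and were tested over a concentration series on 5×10^3 CFU/mL inoculum in RPMI 1640 at 35 ℃ for 24 h. OD600 was read; MIC80 is the lowest concentration giving 80% growth inhibition. Done in triplicate.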

Candida albicans [4] = assay: Fungicidal activity against Candida albicans SC5314 assessed as reduction in colony forming units at 0.8 ug/ml after 48 hrs by time-kill assay; assay type: functional, organism-based
Summary of the method: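 Time-kill: overnight cells PBS-washed, resuspended in RPMI 1640 at 1×10^6 cells/mL with compound, shaken at 200 rpm at 30 ℃. At set time points, dilutions plated on YPD agar and colonies counted after 48 h at 30 ℃. Three independent runs.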

Candida albicans [5] = assay: Antibiofilm activity against Candida albicans SC5314 cultured in YPD media containing 10% FBS assessed inhibition of yeast-to-hypha morphological transition after 3 hrs; assay type: functional, organism-based
Summary of the method: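 Yeast-to-hypha transition in YPD with 10% (v/v) FBS across compound concentrations; cell morphology photographed after 3 h at 37°C.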

Candida albicans [6] = assay: Antibiofilm activity against Candida albicans SC5314 assessed down regulation of EFG1 gene at 0.4 ug/ml after 1 hr by qRT-PCR analysis; assay type: functional, organism-based
Summary of the method: (§1)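 Biofilm grown in dishes with 0.4 µg/mL compound or DMSO control for 1 h; total RNA isolated and transcripts quantified by real-time RT-PCR. Normalized to 18S rRNA, expressed as fold change vs untreated SC5314. Mean ± SD of three independent experiments.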

Candida albicans [7] = assay: Antibiofilm activity against Candida albicans SC5314 assessed down regulation of UME6 gene at 0.4 ug/ml after 1 hr by qRT-PCR analysis; assay type: functional, organism-based; summary of the method: as §1
Nakaseomyces glabratus = assay: Antifungal activity against Candida glabrata 537 after 24 hrs by spectrophotometric analysis; assay type: functional; details: Nakaseomyces glabratus, 537, 24 h
Summary of the method: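 Broth microdilution in RPMI 1640, inoculum 5×10^3 CFU/mL, compounds from 6.4 mg/mL DMSO stocks, 35 ℃ for 24 h. Growth read as OD600; MIC80 taken as lowest concentration giving 80% growth inhibition. Triplicate.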

Caenorhabditis elegans = assay: Toxicity in Caenorhabditis elegans AU37 at 6.25 to 100 ug/ml after 2 days; assay type: organism-based; details: in vivo, 48 h
Summary of the method: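 Nematodes placed in medium containing a range of compound concentrations, held at 25 ℃ for 2 d, checked daily and photographed on day 2.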

Candida albicans [8] = assay: Antibiofilm activity against Candida albicans SC5314 assessed as disruption of biofilm formation at 12.8 ug/ml; assay type: functional, organism-based

Compound	Activity (Candida albicans [1])	Activity (Candida albicans [2])	MIC80 (Candida albicans [3])	Activity (Candida albicans [4])	Activity (Candida albicans [5])	Activity (Candida albicans [6])	Activity (Candida albicans [7])	MIC80 (Nakaseomyces glabratus)	Activity (Caenorhabditis elegans)	Activity (Candida albicans [8])
CCc1ccnc2c1C(=O)c1sc([N+](=O)[O-])cc1C2=O	Active	Active	0.25 µg/mL (≈ 0.867 µM)	Active	Dose-dependent effect	Active	Active	2 µg/mL (≈ 6.94 µM)	Non-Toxic	–
CCCc1ccnc2c1C(=O)c1sc([N+](=O)[O-])cc1C2=O	Active	–	0.5 µg/mL (≈ 1.65 µM)	Active	Dose-dependent effect	Active	Active	2 µg/mL (≈ 6.62 µM)	Non-Toxic	Active
